Screening data as filed in PubChem.
CaV13 FRET inh – Primary screen for inhibitors of IQ motif and Ca2+-dependent inactivation inhibitor domain binding in CACNA1D, Förster resonance energy transfer in living cells, …; HEK cells, CFP/YFP FRET ICDI-IQ, plate reader, 10 min; percent FRET-ratio fall versus neutral wells; inhibition, % at 12.3 µM; 340,000 tested, 0.098% active; AID 743397;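 active = mean replicate inhibition of at least 30% and at least 1% of replicates passing that level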;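 also: 0% = median of the neutral control wells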
aDG glyco up – alpha-DG glycosylation activation; Pro5-aDG cells, alpha-DG glycosylation AlphaScreen (IIH6); 0% Pro5, 100% B10-LARGE cell signal; activation, % at 10 µM; 360,000 tested, 0.22% active;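 active = activation of at least 8% versus controls, or a plate z-score of at least 8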;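 also: Pro5 are CHO cells carrying HIG-tagged alpha-DG that lacks glycosylation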
proCasp3 act – procaspase-3 (human) activation | P42574 | 330,000 tested, 0.11% active | recombinant procaspase-3 D3A, Ac-DEVD-pNA absorbance 405 nm | activation, % at 8.5 µM;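 active = activation above the mean of all tested compounds plus 3 SD, cut at about 21% in these data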;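 also: 0% = DMSO alone and 100% = DMSO wells spiked with extra 5 µM PC-3 D3A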
Target sequence (P42574 whole entry D9A/D28A/D175A): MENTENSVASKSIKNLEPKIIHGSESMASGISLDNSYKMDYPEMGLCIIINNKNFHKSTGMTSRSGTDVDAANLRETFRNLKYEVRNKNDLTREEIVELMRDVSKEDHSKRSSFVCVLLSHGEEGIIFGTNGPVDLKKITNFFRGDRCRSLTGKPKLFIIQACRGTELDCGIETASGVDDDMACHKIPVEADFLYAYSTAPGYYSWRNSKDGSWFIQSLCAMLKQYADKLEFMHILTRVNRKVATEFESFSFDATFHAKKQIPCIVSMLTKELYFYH
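Assay system – Procaspase-3 D3A mutant, all three cleavage aspartates alanine · Controls – DMSO-only low control, 5 µM PC-3 D3A high control · Schedule – 1 h compound preincubation, 2 h substrate hydrolysis at 25 °C · Signal – 405 nm absorbance of p-nitroaniline, reads at 0 and 120 min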
T cell HTS – T cell immune modulators affecting CD8 T cell-vesicle binding. response (vesicle binding), % at 7 µM. 330,000 tested, 0.068% active. 2C CD8+ T cell-vesicle binding, flow cytometry; stronger effect = lower value;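 active = response, share of CD8 T cells binding vesicles, and their 90th percentile fluorescence all below set limits, cut at about 80% in these data, passing the limit was not always enough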;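 also: values below 100% mean blocked vesicle binding to the CD8+ T cells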
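Assay system: 2C TCR transgenic mouse naive CD8+ T cells, MACS-purified | Read-out: CD8+ gate FL2 mean fluorescence as % of same-row positive control | Signal: High-throughput flow cytometry with anti-B7-1 and anti-CD8 staining | Timing: Binding step 1.5 h, 37 °C, antibody labelling 20 min, ice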
proCasp7 act – activates human procaspase-7, counter-screen for procaspase-3 activators | 330,000 tested, 0.093% active | recombinant procaspase-7, Ac-DEVD-pNA absorbance 405 nm; D23A/D198A/D206A triple mutant, cannot self-cleave; scale: DMSO 0, 5 µM enzyme 100 | AID 463210 | activation, % at 8.5 µM;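 active = percent activation above the screen-wide mean plus 3 SD, cut at about 25% in these data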
Target sequence (P55210 whole entry D23A/D198A/D206A): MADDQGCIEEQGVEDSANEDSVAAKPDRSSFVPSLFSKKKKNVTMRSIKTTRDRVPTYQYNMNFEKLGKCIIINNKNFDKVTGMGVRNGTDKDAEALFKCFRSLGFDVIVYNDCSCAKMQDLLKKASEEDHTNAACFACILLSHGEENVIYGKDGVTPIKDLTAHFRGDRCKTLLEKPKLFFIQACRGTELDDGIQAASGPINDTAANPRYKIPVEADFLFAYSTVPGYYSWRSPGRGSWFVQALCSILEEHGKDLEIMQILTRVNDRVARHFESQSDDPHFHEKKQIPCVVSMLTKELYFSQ
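Assay system: Uncleavable procaspase-7 mutant enzyme / Input: 2 µM procaspase-7 mutant as dispensed / Dosing: single nominal 8.5 µM compound dose, 0.8% DMSO final / Timing: 1 h enzyme–compound preincubation and 2 h substrate reaction, both 25 °C / Detection: p-Nitroaniline absorbance at 405 nm, read at 0 and 120 min / Replication: singlicate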
GRK2 inh – human GRK2 inhibition via aptamer displacement | inhibition of aptamer binding, % at 10 µM | 330,000 tested, 0.59% active | P25098 | bead flow cytometry, FAM-aptamer displacement from GRK2;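 active = inhibition of aptamer binding above 40%, roughly 3 SD of noise, on plates passing a quality check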;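 also: median bead fluorescence of bound FAM aptamer so fluorescent compounds give negative values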
GRK2 CP1 – human GRK2 inhibition confirmation, cherry pick 1 | shares compounds with GRK2 inh | aptamer displacement, % at 10 µM | 2,000 tested, 4% active | bead-bound GRK2, FAM-aptamer displacement, flow cytometry;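 active = aptamer displacement above 40%, near three times the noise of non-fluorescent compounds, on plates passing quality checks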;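 also: negative values mostly reflect intrinsic compound fluorescence rather than true enhancement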
FAM quench CP1 – aptamer fluorescence quenching in GRK2 counter-screen | shares compounds with GRK2 inh | Carboxyfluorescein RNA aptamer on beads, flow cytometry quenching; stronger effect = lower value | fluorescence response (% of DMSO), % at 10 µM | 2,000 tested, under 10 active;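 active = compounds that quench the bead-bound fluorescent RNA probe, cutting fluorescence to under half of the solvent control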;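 also: counterscreen run without GRK2 so only probe quenching by compound is measured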
GRK2 CP2 – human GRK2 inhibition confirmation, cherry pick 2; 360 tested, under 10 active; AID 504782; shares compounds with GRK2 inh; inhibition of aptamer binding, % at 10 µM; bead-bound GRK2, FAM-aptamer displacement, flow cytometry;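 active = inhibition of aptamer binding above 40%, about triple the noise seen with nonglowing compounds, on plates passing quality control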;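 also: negative values mostly come from compounds that fluoresce themselves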
FAM quench SP – aptamer fluorescence quenching in GRK2 counter-screen; shares compounds with GRK2 inh; carboxyfluorescein RNA aptamer beads, flow cytometry quenching; stronger effect = lower value; fluorescence response vs DMSO, % at 10 µM; 360 tested, under 10 active; AID 588494;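 active = response vs DMSO under 50%, meaning signal dropped by over half, treated as fluorescence quencher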;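 also: labelled aptamer on streptavidin beads without GRK2 as a quench counter-screen; 100% = bead fluorescence of DMSO wells and lower means quenching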
* hit, by the source's call; i = inactive; nt = not tested or not shown. In the library only some 1.1% were active in any assay of this set; here they are far more common.

SMILES | CaV13 FRET inh | aDG glyco up | proCasp3 act | T cell HTS | proCasp7 act | GRK2 inh | GRK2 CP1 | FAM quench CP1 | others
Cc1ccccc1NS(=O)(=O)c1cc(C(=O)Nc2cccc(N(C)S(C)(=O)=O)c2)ccc1C | -4 | 0 | 0 | 709 | -1 | 16 | -1 | 101
O=[N+]([O-])c1cc(Br)c(O)c(C=Nc2ccc(N3CCOCC3)cc2)c1 | 0 | 0 | -1 | 179 | -24 | 51* | 0 | 103
O=C(O)C1CC=CCC1C(=O)Nc1ccc2c(c1)OCCO2 (stereo not drawn) | -5 | 0 | 2 | 0 | -5 | 24 | nt | nt | GRK2 CP2=12;FAM quench SP=99
CCNc1oc(/C=C/c2ccc(OCC)cc2)nc1C#N | -2 | 0 | -3 | 733 | 6 | 0 | nt | nt
O=C(O)CCn1c(-c2ccccn2)nc2ccccc21 | -1 | 0 | -6 | 172 | -9 | 27 | 4 | 95
OC(c1ccccc1)(c1ccccc1)C1CCN(CCCOc2ccc(-c3cccnc3)cc2)CC1 | -9 | nt | nt | nt | nt | nt | nt | nt
[O-]/[N+](=C\c1ccccc1)c1ccccc1 | -10 | 0 | -7 | 625 | 1 | 0 | nt | nt
Cc1oc(-c2ccc(Cl)cc2)nc1CN1CCCC(C(=O)NCc2ccccn2)C1 (stereo not drawn) | -3 | 0 | 5 | 446 | 0 | 0 | 1 | 93
CC1CCC(NC(=O)N(CCCl)N=O)CC1 (stereo not drawn) | -5 | 0 | 5 | 479 | 13 | 26 | -6 | 103
COC(=O)Cn1c(CN2CCOCC2)nc2c1c(=O)[nH]c(=O)n2C | -6 | 0 | 7 | 419 | -4 | 34 | -2 | 100
COc1cccc(CC2(CO)CCCN(Cc3cn[nH]c3-c3ccccc3)C2)c1 (stereo not drawn) | -5 | 0 | 4 | 212 | 8 | 99* | -3 | 102
CC(C)C1=CC2C3C(C(C(C)C)=CC(=O)[C@@]3(C)O)C1C(=O)C2(C)O (stereo partly drawn) | -3 | nt | nt | nt | nt | nt | nt | nt
CC(=O)N1CCN(c2ccc(N3CCN(Cc4ccccc4)[C@@H](C)C3)c(C)c2)[C@@H](C)C1 | -7 | nt | nt | nt | nt | nt | nt | nt
C=C(C)CCOC(=O)C(CC(=O)O)NCc1ccco1 (stereo not drawn) | -1 | 0 | 10 | 0 | 5 | 43* | 9 | 149
O=C1CC2c3cc(-c4cc5ccccc5o4)ccc3CCN2C(=O)CN1Cc1ccccc1 (stereo not drawn) | -4 | nt | nt | nt | nt | nt | nt | nt
CCOC(=O)Nc1sc(C)nc1-c1ccccc1 | -10 | 0 | -3 | 209 | -5 | 44* | -5 | 97
c1ccc(N2N=C(c3cccs3)CC2c2ccco2)cc1 (stereo not drawn) | -7 | 3 | 4 | 322 | -4 | 0 | nt | nt
CC(=O)NC1C(=O)N(CCN2CCOCC2)c2ccc(Cl)cc21 (stereo not drawn) | -21 | 0 | nt | 252 | nt | 98* | -2 | 99
CCCCNC(=O)CNC(=O)c1nn(-c2ccc(OC)cc2OC)c(=O)c2ccccc12 | -21 | 0 | 6 | 282 | 6 | 8 | 0 | 94
COc1ccc(Cl)cc1NC(=O)c1cccc(S(=O)(=O)Nc2c(C)n(C)n(-c3ccccc3)c2=O)c1 | -2 | nt | nt | nt | nt | nt | nt | nt
C[C@H]1CN([C@@H](C)CO)C(=O)c2c(c3ccccc3n2C)-c2ccccc2CO[C@H]1CN(C)C(=O)Nc1cccc(F)c1 | -6 | nt | nt | nt | nt | nt | nt | nt
COc1ccc(C2CC(c3ccncc3)=NN2c2ccc(S(N)(=O)=O)cc2)cc1 (stereo not drawn) | -16 | 0 | -5 | nt | 6 | 16 | nt | nt
CNc1cccc(-c2ccc(C(C)=O)s2)n1 | -7 | 0 | nt | nt | nt | nt | nt | nt
CCN(C(=O)CN1CCc2ccccc21)c1c(N)n(Cc2ccccc2)c(=O)[nH]c1=O | -20 | 0 | -1 | i | 5 | 0 | -1 | 99
CN1CCN(CC(=O)Nc2cc(N(C)C)nc3ccccc23)CC1 | 3 | 1 | -2 | 191 | 13 | 5 | nt | nt
SMILES | CaV13 FRET inh | aDG glyco up | proCasp3 act | T cell HTS | proCasp7 act | GRK2 inh | GRK2 CP1 | FAM quench CP1 | others
C=CCNC(=O)c1ccc2nc(-c3ccccc3)c(-c3ccccc3)nc2c1 | -5 | 0 | -2 | i | -16 | 1 | nt | nt
Cc1nn(-c2cccc(Cl)c2)nc1C(=O)Nc1cccc(C(=O)NC2CC2)c1 | -6 | 0 | -7 | 220 | -1 | 2 | 1 | 96
CC(C)Cn1c(N)c(C(=O)CSc2nnc(C3CC3)n2C2CC2)c(=O)n(C)c1=O | -7 | 0 | nt | nt | nt | nt | nt | nt
Cc1oc(-c2ccccc2Cl)nc1CSc1nc2c(c(=O)[nH]1)CCC2 | -6 | 0 | 1 | 503 | 4 | 56* | 7 | 99
CC(C)C1CC(N(C)C)=CC(=S)N1 (stereo not drawn) | -14 | nt | nt | nt | nt | nt | nt | nt
CSc1cccc(NC(=O)CC2Oc3ccccc3NC2=O)c1 (stereo not drawn) | -4 | 0 | 7 | 168 | 4 | 2 | nt | nt
C[C@H](c1ccccc1)N1C[C@@H](COCc2ccccc2)Oc2cccc(Oc3ccc(C(C)(C)C)cc3)c2S1(=O)=O | -8 | nt | nt | nt | nt | nt | nt | nt
O=C(C(=O)N1CCN(S(=O)(=O)c2ccc(OC(F)(F)F)cc2)CC1)c1cccc(C(F)(F)F)c1 | -7 | nt | nt | nt | nt | nt | nt | nt
Cc1c(Cl)cccc1NS(=O)(=O)c1cn(C)c(=O)n(C)c1=O | -3 | 0 | 1 | 489 | 9 | 59* | -2 | 102
CN(C)c1cccc(C(=O)NCc2ccccc2Cl)c1 | -5 | 0 | 8 | 154 | 2 | 2 | nt | nt
CC1(C)CC(=O)C2=C(C1)N(c1ccc(F)cc1)C(=O)C2(NC(=O)c1ccccc1F)C(F)(F)F (stereo not drawn) | -4 | 0 | -10 | 325 | -4 | 0 | nt | nt
